Screens: PubChem BioAssay, several laboratories
A selection: hits, their analogues and other compounds. The true share with any hit is near 1.9%.
DNA FID counter: compounds displacing fluorescent DNA intercalator, primary screen, artefact control for HCV NS3 helicase inhibitor project, biochemical, FID fluorescence | DNA fluorescent intercalator displacement | inhibition, % at 7.9 µM | hit rate 0.17% among 290,000; in the data active = inhibition above about 37%;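 note: 0% = vehicle and 100% = reference compound; higher means more ethidium bromide displaced from hairpin DNA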
core dimer inh: inhibitors of HCV core protein dimerization, primary screen, biochemical, TR-FRET, high-throughput. AID 1899, 2009. hit rate 0.33% among 300,000. TR-FRET GST/Flag-core106 dimerization, 1536-well. inhibition, % at 5 µM;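 active = inhibition above the mean of all tested compounds plus 3 SD, set per screening campaign, cut at about 45% in these data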
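Assay system: tagged HCV core106 pair (GST and Flag); medium: KF-containing HEPES buffer, pH 7.45, DTT, CHAPS, BSA; also added: Eu donor and XL665 acceptor anti-tag antibodies; dosing: 5 µM single dose; timing: compound-protein-antibody incubation 4 h at 22.5 °C; signal: TR-FRET 671 and 617 nm emission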
p-CIP stab down: p/CIP-EGFP fusion destabilizers, primary screen, fluorescence, F442A cells | Q05BA5 | 16 h | decrease of EGFP signal, % at 10 µM | hit rate 0.01% among 290,000 | AID 1984, 2009;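 active = EGFP signal decrease of at least 30% at 10 µM or well 3 SD below plate mean, unless failing retest; inactive = the rest, including hits failing retest or dose response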
Target sequence (Q05BA5 1-1403): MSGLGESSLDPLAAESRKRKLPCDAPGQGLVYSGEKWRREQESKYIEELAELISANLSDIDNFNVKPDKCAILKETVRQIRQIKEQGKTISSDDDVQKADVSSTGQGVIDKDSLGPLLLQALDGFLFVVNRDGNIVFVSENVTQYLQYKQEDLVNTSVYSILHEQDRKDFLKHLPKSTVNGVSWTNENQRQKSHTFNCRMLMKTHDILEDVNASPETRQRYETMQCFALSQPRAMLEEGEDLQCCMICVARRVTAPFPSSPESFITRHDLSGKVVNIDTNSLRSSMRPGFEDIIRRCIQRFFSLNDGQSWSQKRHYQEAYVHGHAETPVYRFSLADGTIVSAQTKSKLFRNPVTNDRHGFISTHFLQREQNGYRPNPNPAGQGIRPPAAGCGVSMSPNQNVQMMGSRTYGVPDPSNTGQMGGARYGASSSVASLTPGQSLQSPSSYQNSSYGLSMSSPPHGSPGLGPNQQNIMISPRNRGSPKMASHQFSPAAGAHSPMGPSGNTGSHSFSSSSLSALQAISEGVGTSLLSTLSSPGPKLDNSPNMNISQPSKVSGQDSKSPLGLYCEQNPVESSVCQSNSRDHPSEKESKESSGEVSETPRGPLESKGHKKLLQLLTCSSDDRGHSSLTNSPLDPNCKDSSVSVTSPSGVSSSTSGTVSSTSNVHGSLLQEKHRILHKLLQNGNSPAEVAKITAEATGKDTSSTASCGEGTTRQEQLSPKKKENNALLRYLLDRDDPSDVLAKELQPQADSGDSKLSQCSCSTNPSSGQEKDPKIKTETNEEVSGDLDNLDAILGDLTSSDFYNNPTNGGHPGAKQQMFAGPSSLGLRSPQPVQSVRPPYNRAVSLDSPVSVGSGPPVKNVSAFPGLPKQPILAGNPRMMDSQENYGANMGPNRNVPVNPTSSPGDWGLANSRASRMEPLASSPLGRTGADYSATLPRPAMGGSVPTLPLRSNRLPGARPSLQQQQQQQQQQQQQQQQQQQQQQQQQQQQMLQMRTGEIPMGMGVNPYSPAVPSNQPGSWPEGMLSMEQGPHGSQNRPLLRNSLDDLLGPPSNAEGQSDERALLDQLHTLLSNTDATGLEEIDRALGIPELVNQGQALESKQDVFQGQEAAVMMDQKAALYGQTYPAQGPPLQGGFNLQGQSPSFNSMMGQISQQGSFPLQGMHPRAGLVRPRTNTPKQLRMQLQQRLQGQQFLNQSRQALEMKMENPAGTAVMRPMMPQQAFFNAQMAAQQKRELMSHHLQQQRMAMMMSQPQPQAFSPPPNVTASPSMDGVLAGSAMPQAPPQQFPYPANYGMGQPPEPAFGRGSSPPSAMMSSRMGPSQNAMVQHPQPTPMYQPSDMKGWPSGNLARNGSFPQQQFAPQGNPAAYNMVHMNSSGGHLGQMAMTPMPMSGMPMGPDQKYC
GPR7 antagonist: GPR7 receptor antagonists, primary screen, cell-based, fluorescence, single concentration; inhibition, % at 4.4 µM; AID 1861, 2009; hit rate 1.1% among 290,000; GPR7-expressing cells, fluorescence antagonist assay; in the data active = inhibition above about 16%, passing the limit was not always enough;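 note: cells stimulated with the agonist NPW; 0% = agonist with vehicle and 100% = vehicle without agonist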
NS3 helicase inh: inhibitors of HCV NS3 helicase, primary screen, biochemical, Cy5 molecular beacon fluorescence; Hepatitis C virus NS3 helicase; AID 1800, 2009; hit rate 0.56% among 290,000; inhibition, % at 10.9 µM; NS3 helicase DNA unwinding;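 active = inhibition above the mean of all tested compounds plus 3 SD, set per campaign, cut at about 35% in these data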;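 note: 0% = DMSO wells and 100% = thioflavine S control wells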
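System: Hepatitis C virus NS3 helicase domain fragment enzyme | Reagent: Annealed dual-labelled DNA beacon duplex, ATP-started | Compound dosing: 10.9 µM single point, 0.8% DMSO | Incubation: 1 h reaction at 25 °C, ATP-initiated | Technique: Cy5 fluorescence | Evaluation: Percent inhibition from t60/t0 fluorescence ratio | Benchmarks: Low DMSO, high thioflavine S at 110 µM | Replication: Singlicate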
* = called active by the depositor; x = no result shown.

SMILES	DNA FID counter	core dimer inh	p-CIP stab down	GPR7 antagonist	NS3 helicase inh
Cc1ccc(/C=C2\CCC3=C2OC(N)=C(C#N)C3c2ccc(C)cc2)cc1 (configuration not stated)	-15.2	75.7*	-111.7	2.4	31.8
COc1c(F)c(F)c(C(=O)Nc2ccccc2N2CCN(C(C)=O)CC2)c(F)c1F	-13.8	47.3*	2.1	-8.8	1.2
Cc1ccc(/C=C/C(=O)N2CCc3ccccc32)o1	-11.1	62.8*	-5.2	4.8	28.5
N=c1c(C(=O)NCc2ccccc2)cc2c(=O)n3ccccc3nc2n1CCCN1CCOCC1	x	5.1	13.5	x	x
O=C(/C=C\c1ccco1)c1ccc(NC(=O)c2ccco2)cc1	-18.4	56.9*	-9.6	-8.2	22.3
CC(C)CN(C(=O)COC(=O)c1cccn1C)c1c(N)n(Cc2ccccc2)c(=O)[nH]c1=O	-27.0	3.4	-17.2	4.4	-1.4
CCOC(=O)c1c(C)[nH]c(C(=O)OCc2csc(CC(=O)Nc3ccccc3C)n2)c1C	x	0.6	x	x	x
CCOC(=O)C1(CCOc2ccccc2)CCN(Cc2cc(OC)c3c(c2)OCO3)CC1	17.6	2.7	13.0	-5.1	-31.3
CC(=O)Nc1ccc(NC(=O)Cc2ccc(S(=O)(=O)N3CCCCC3)s2)cc1	-9.4	59.6*	-10.4	6.0	12.9
Cc1cc(C)c2nc(-c3ccccn3)cc(C(=O)N3CCCC3)c2c1	-47.4	47.9*	-14.1	-2.0	22.5
C[n+]1c2n(c3ccccc31)N=C(c1cc(C(C)(C)C)c(O)c(C(C)(C)C)c1)CS2	14.4	-0.2	-13.4	70.1*	-42.9
CC(C)(C)C1CCC2(CC1)Nc1cccc3cccc(c13)N2	-2.5	69.7*	-7.9	16.1	-8.1
COc1cc(C(=O)NCC2CCCO2)ccc1OCc1ccccc1Cl (configuration not stated)	-33.1	3.6	4.3	8.1	-2.0
COc1cccc(S(=O)(=O)Nc2ccc(C(=O)Nc3ccncc3)cc2)c1	7.9	-5.8	-13.3	2.1	-15.0
CCOC(=O)C1(CC2CCCCO2)CCN(S(=O)(=O)c2cc(C)cs2)CC1 (configuration not stated)	-34.4	0.9	-16.8	-5.9	1.9
CN(c1ccc(Cl)cc1)c1cc(=O)n(C)c2ccccc12	-14.1	67.5*	-9.2	-5.4	14.4
O=C(CCN1C(=O)c2ccccc2S1(=O)=O)Nc1cccc(F)c1	x	-4.4	x	x	x
O=S(=O)(c1cccc2cccnc12)n1cnc2ccccc21	-4.4	-3.7	1.2	12.4*	-4.6
Cc1cccc(-c2ncc(CN3CCN(CCC(C)C)C(CCO)C3)cn2)c1 (configuration not stated)	24.8	-0.4	6.5	18.5*	3.6
O=C(c1c(Cl)nc2sccn12)N1CCN(c2cccc(Cl)c2)CC1	-5.8	0.2	-3.6	15.4*	-3.1
Cc1c(C)n(Cc2ccccc2)c2ccc(C(=O)OCCCN(C)C)cc12	18.7	-3.6	-11.8	9.0	-67.5
CNC(=O)COC(=O)c1cc(-c2ccco2)nc2ccccc12	0.1	48.1*	-10.3	0.5	34.6
Cc1ccc(C(=O)N/C(=C/c2ccc(-c3cccc([N+](=O)[O-])c3)o2)C(=O)NC(C)C)cc1	1.2	-4.6	5.1	-8.0	4.5
O=[N+]([O-])c1cc(/C=N\O)ccc1Oc1ccc(F)cc1	12.3	-4.8	4.9	16.1*	-2.3
O=C(COc1ccccc1Cl)c1ccc[nH]1	-1.0	67.3*	0.1	-11.0	3.0
SMILES	DNA FID counter	core dimer inh	p-CIP stab down	GPR7 antagonist	NS3 helicase inh
C/C(=N\NC(=O)CSc1nc(C)cc(C)n1)c1ccc([N+](=O)[O-])cc1	-6.6	4.7	-6.5	-4.0	-0.4
Cc1c(C)n(CCN(C)C)c2ccc(C(=O)OCCN(C)C)cc12	62.4*	-3.5	-9.7	-10.1	16.3
O=C(NS(=O)(=O)Oc1ccc(F)cc1F)OC[C@@H]1CCCN2CCCCC12 (some centres not stated)	-2.1	1.9	-10.2	-12.6	-13.2
Cc1ccc(S(=O)(=O)N/N=C/c2cc(Br)ccc2O)cc1	-10.2	8.1	-0.1	-7.0	19.7
C=CCNC(=O)c1ccc(NC(=O)C2=CSCCO2)cc1	-2.6	-7.5	-9.2	11.7	9.1
Cc1cc(Cl)ccc1NC(=S)NCCc1ccc(S(N)(=O)=O)cc1	x	-4.4	x	x	x
O=[N+]([O-])c1cccc2c3c([nH]c12)CCCC3	2.2	-2.8	-3.5	-6.8	3.4
Cc1cccc(CN2CCc3c([nH]c4ccccc34)C2)c1	0.6	-5.7	-4.5	17.7	-41.2
c1ccc(COc2ccc(OCCCCN3CCCCC3)cc2)cc1	44.4*	2.7	5.3	14.9	-4.6
COc1ccccc1N1CCN(CC(=O)Nc2c(C)n[nH]c2C)CC1	-3.0	-5.1	x	-6.2	-5.9
O=C(O)C1=CC(=C(c2ccc(O)c(C(=O)O)c2)c2ccc(O)c(C(=O)O)c2)C=CC1=O	x	77.2*	x	x	x
O=C(NCC1CCCO1)c1ccc(COCC(F)(F)C(F)F)cc1 (configuration not stated)	-5.6	-0.5	-3.3	16.5*	-5.5
O=C(COc1ccc([N+](=O)[O-])cc1)N(Cc1cccs1)C1CCS(=O)(=O)C1 (configuration not stated)	-16.6	24.5	-2.3	-0.1	7.5
CC(=O)N1CCCc2cc(S(=O)(=O)N3CCCC(C(=O)Nc4ccccc4C)C3)ccc21 (configuration not stated)	-45.3	2.0	-1.6	-16.0	-1.9
O=C(CSc1ccsc1[N+](=O)[O-])N1CCN(c2ccc(Cl)cc2)CC1	9.3	66.7*	-0.1	4.7	9.1
CN(CC(=O)Nc1ccccc1Cl)C(=O)COC(=O)Cc1ccc(F)cc1	-17.3	0.3	7.4	-8.3	-13.8
N=c1c2c(ncn1Cc1ccco1)Oc1ccc3ccccc3c1C2c1ccccc1 (configuration not stated)	-1.0	7.0	2.7	-6.9	-3.8
COC(=O)c1cc(COc2ccc3c(c2)oc(=O)c2ccccc23)c(C)o1	-2.0	51.3*	-5.2	-10.0	1.8
O=C(/C=C/c1ccco1)N1CCCC(c2ccccc2)C1 (configuration not stated)	-15.4	48.0*	-11.8	-2.9	28.4
CC1CCCC(C)N1CCCNC(=O)Cn1c(=O)c2cccn2c2cccnc21 (configuration not stated)	0.1	-2.7	-0.8	0.6	0.7
C=CCn1c(SCc2cc(=O)n3ccsc3n2)nnc1C1CCCCC1	-20.8	68.5*	-2.1	-10.1	15.1
